Consider 3 compounds from ChEMBL document CHEMBL5260844, “Optimization of PDE3A Modulators for SLFN12-Dependent Cancer Cell Killing” (ACS Med Chem Lett, 2019).

Data set [1] deals with SK-MEL3. Description: Cytotoxicity against human SK-MEL3 cells assessed as cell growth inhibition upto 10 uM measured after 48 hrs by […] reagent based assay. Format: functional. To be noted: SK-MEL3, 48 h.
A further data set has as its system HCT-116. The data set can be described thus: Cytotoxicity against human HCT-116 cells assessed as cell growth inhibition upto 10 uM measured after 48 hrs by […] reagent based assay. Format: functional. Put shortly:
(§1)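 Counterscreen viability assay in HCT116 colorectal cancer cells and IMR90 normal lung fibroblasts, run alongside DNMDP-sensitive lines.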

A further data set relates to IMR-90. The data set can be described thus: Cytotoxicity against human IMR-90 cells assessed as cell growth inhibition upto 10 uM measured after 48 hrs by […] reagent based assay. Format: functional. Put shortly: as §1
Data set [2] deals with cGMP-inhibited 3',5'-cyclic phosphodiesterase 3A (Homo sapiens, UniProt Q14432). Description: Inhibition of human N-terminal His-GST-tagged recombinant PDE3A (669-end residues) using fluorescent labelled cAMP as substrate.
Data set [3] concerns the target cGMP-inhibited 3',5'-cyclic phosphodiesterase 3B (Homo sapiens, UniProt Q13370). The data set can be described thus: Inhibition of human recombinant PDE3B.
In data set [4] the target is Ribonuclease SLFN12 (Homo sapiens) (UniProt Q8IYM2). Description: Stabilization of PDE3A/V5-epitope tagged SLFN12 interaction in human HeLa cells at 10 uM incubated for 8 hrs by immunoblotting analysis. Format: cell-based. Put shortly: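 HeLa cells transfected with a plasmid expressing V5-tagged SLFN12, then exposed to 10 µM compound for 8 h. Lysates immunoprecipitated with anti-PDE3A antibody for endogenous PDE3A. Co-precipitated SLFN12-V5 detected by immunoblot with anti-V5 antibody.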
On the technique in general: Immunoblotting shows a protein as a band on a membrane.

A short description of data set [5]: Microsomal stability in human liver microsomes assessed as parent compound remaining measured after 1 hr in presence of NADPH by UHPLC-MS analysis. Format: ADME, Microsome. To be noted: read-out: Stability. Put shortly:
(§2)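 Test compound incubated with human or mouse liver microsomes. Percent remaining at 1 h reported as the average of three values.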
For orientation: Liver microsomes are a subcellular fraction often used to study metabolism.

A short description of data set [6]: Microsomal stability in mouse liver microsomes assessed as parent compound remaining at 1 uM measured after 1 hr in presence of NADPH by UHPLC-MS analysis. In kind it is ADME, Microsome. Conditions: read-out: Stability. In outline: as §2
The nature of data set [7]: Plasma protein binding in human incubated for 5 hrs by UPLC-MS method. Format: ADME, cell-free. To be noted: read-out: PPB (converted). Put shortly: (§3)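 Plasma protein binding, human and mouse, reported as % bound, average of three values.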
The nature of data set [8]: Plasma protein binding in mouse incubated for 5 hrs by UPLC-MS method. In kind it is ADME, cell-free. To be noted: read-out: PPB (converted). Put shortly: as §3
The nature of data set [9]: Stability in human plasma assessed as parent compound remaining after 5 hrs. In kind it is ADME, cell-free. To be noted: read-out: Stability. Put shortly: (§4)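 Human or mouse plasma incubation. Percent parent remaining at 5 h, average of three values.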
Data set [10] can be described thus: Stability in mouse plasma assessed as parent compound remaining after 5 hrs. Format: ADME, cell-free. Conditions: read-out: Stability. Put shortly: as §4
The test system of another data set is A549. Description: Cytotoxicity against human A549 cells assessed as cell growth inhibition upto 10 uM measured after 3 days by […] reagent based assay. To be noted: time 72.0 hrs.
Data set [11] addresses 3',5'-cyclic-AMP phosphodiesterase 4B (Homo sapiens) (UniProt Q07343). The data set can be described thus: Inhibition of PDE4B (unknown origin) by 3H-cAMP scintillation proximity assay.
In data set [12] the target is cGMP-specific 3',5'-cyclic phosphodiesterase (Homo sapiens) (UniProt O76074). The data set can be described thus: Inhibition of PDE5 (unknown origin) by 3H-cAMP scintillation proximity assay. (In a scintillation proximity assay essentially only radioactivity close to the scintillant gives light.)
Data set [13] addresses Phosphodiesterase 6 (Homo sapiens) (UniProt Q13956+P18545+P35913+O43924+P16499+P51160). Description: Inhibition of PDE6 (unknown origin) by 3H-cAMP scintillation proximity assay. Format: protein assay.
The nature of data set [14]: Toxicity in NMRI nude mouse assessed as tolerance at 10 mg/kg, po administered twice daily for 44 days. To be noted: in vivo, 1056 h, time 44 day. In kind it is organism-based. Put shortly:
(§5)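 Female NMRI nude mice carrying subcutaneous SK-MEL-3 xenografts, given the compound orally at 10 or 20 mg/kg twice daily, or 50 mg/kg once daily. Tolerance judged by body weight loss (>10% critical) and toxicities.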

Data set [15] can be described thus: Toxicity in NMRI nude mouse assessed as tolerance at 20 mg/kg, po administered twice daily for 44 days. To be noted: in vivo, 1056 h, time 44 day. Format: organism-based. In outline:
as §5

Data set [16] in a line: Toxicity in NMRI nude mouse assessed as tolerance at 50 mg/kg, po administered once daily for 44 days. Format: organism-based. To be noted: in vivo, 1056 h, time 44 day. Put shortly:
as §5

Data set [17] deals with SK-MEL3. The data set can be described thus: Antitumor activity against human SK-MEL3 cells xenografted in NMRI nude mouse assessed as tumor weight by measuring tumor to control ratio at 50 mg/kg, po administered once daily for 44 days. Format: functional. Conditions: time 44 day. Put shortly:
(§6)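 SK-MEL-3 melanoma cells inoculated subcutaneously into female NMRI nude mice. Oral dosing at 10 or 20 mg/kg twice daily, or 50 mg/kg once daily, with vehicle controls. Tumor area and tumor weight expressed relative to vehicle as T/C_rel.area and T/C_weight.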

The subject of data set [18] is SK-MEL3. The data set can be described thus: Antitumor activity against human SK-MEL3 cells xenografted in NMRI nude mouse assessed as tumor growth inhibition by measuring tumor to control ratio at 50 mg/kg, po administered once daily for 44 days. Format: functional. Conditions: time 44 day. In outline:
as §6

In data set [19] the test system is SK-MEL3. The data set can be described thus: Antitumor activity against human SK-MEL3 cells xenografted in NMRI nude mouse assessed as tumor growth inhibition at 50 mg/kg, po administered once daily for 44 days. In kind it is functional, organism-based. To be noted: time 44.0 day. In outline: as §6
For data set [20], the system named is SK-MEL3. The data set can be described thus: Antitumor activity against human SK-MEL3 cells xenografted in NMRI nude mouse assessed as tumor growth inhibition at 20 mg/kg, po administered twice daily for 44 days. In kind it is functional, organism-based. Conditions: time 44.0 day. Put shortly:
as §6

The subject of data set [21] is SK-MEL3. The data set can be described thus: Antitumor activity against human SK-MEL3 cells xenografted in NMRI nude mouse assessed as tumor growth inhibition at 10 mg/kg, po administered twice daily for 44 days. In kind it is functional, organism-based. To be noted: time 44.0 day. Put shortly: as §6
The target of data set [22] is Voltage-gated inwardly rectifying potassium channel KCNH2 (Homo sapiens, UniProt Q12809). Description: Binding affinity to hERG (unknown origin). In kind it is toxicity.
Data set [23] can be described thus: Efflux ratio of permeability in human Caco-2 cells. Format: ADME, cell-based. Put shortly: (§7)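 Caco2 monolayer permeability measured in the apical-to-basolateral and basolateral-to-apical directions, in nm/s. Efflux ratio calculated as B-A over A-B.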
The nature of data set [24]: Permeability across basolateral to apical side in human Caco-2 cells. In kind it is ADME, cell-based. To be noted: read-out: permeability. Put shortly:
as §7

Data set [25] in a line: Permeability across apical to basolateral side in human Caco-2 cells. Format: ADME, cell-based. To be noted: read-out: permeability. Put shortly:
as §7

Data set [26] can be described thus: Solubility of the compound. In kind it is physicochemical.
Another data set has as its target Cytochrome P450 2D6 (Homo sapiens, UniProt P10635). Description: Inhibition of CYP2D6 (unknown origin). In kind it is ADME. In outline:
(§8)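 CYP450 inhibition panel covering CYP1A2, 2C8, 2C9, 2D6 and 3A4, with compound tested at high concentrations.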

For a further data set, the target named is Cytochrome P450 3A4 (Homo sapiens, UniProt P08684). The data set can be described thus: Inhibition of CYP3A4 (unknown origin). Format: ADME. Put shortly:
as §8

A further data set addresses Cytochrome P450 2C9 (Homo sapiens, UniProt P11712). Description: Inhibition of CYP2C9 (unknown origin). Format: ADME. Put shortly:
as §8

Another data set deals with Cytochrome P450 1A2 (Homo sapiens, UniProt P05177). The data set can be described thus: Inhibition of CYP1A2 (unknown origin). In kind it is ADME. Put shortly:
as §8

Another data set addresses Cytochrome P450 2C8 (Homo sapiens, UniProt P10632). The data set can be described thus: Inhibition of CYP2C8 (unknown origin). In kind it is ADME. In outline: as §8
The target in data set [27] is High affinity cGMP-specific 3',5'-cyclic phosphodiesterase 9A (Homo sapiens) (UniProt O76083). Description: Inhibition of PDE9A (unknown origin) by 3H-cAMP scintillation proximity assay.
Data set [28] deals with 3',5'-cyclic-AMP phosphodiesterase 7B (Homo sapiens) (UniProt Q9NP56). Description: Inhibition of PDE7B (unknown origin) by 3H-cAMP scintillation proximity assay.
Data set [29] concerns the target High affinity cAMP-specific and IBMX-insensitive 3',5'-cyclic phosphodiesterase 8A (Homo sapiens) (UniProt O60658). The data set can be described thus: Inhibition of PDE8A (unknown origin) by 3H-cAMP scintillation proximity assay.
The species entered for the next data set is Homo sapiens. The data set can be described thus: Inhibition of PDE1 (unknown origin) by 3H-cAMP scintillation proximity assay.
Data set [30] addresses cGMP-dependent 3',5'-cyclic phosphodiesterase (Homo sapiens) (UniProt O00408). The data set can be described thus: Inhibition of PDE2A (unknown origin) by 3H-cAMP scintillation proximity assay.
A further data set deals with HeLa. Description: Cytotoxicity against human HeLa cells assessed as cell growth inhibition measured after 48 hrs by […] reagent based assay. Format: functional.
A short description of data set [31]: Selectivity ratio, ratio of IC50 for human PDE3A to EC50 for cytotoxicity against human HeLa cells.
Data set [32] can be described thus: Selectivity ratio, ratio of IC50 for human PDE3B to EC50 for cytotoxicity against human HeLa cells.
The nature of data set [33]: Inhibition of PDE in human HeLa cells. In kind it is cell-based.

What is called EC50 is the midpoint of the concentration-response curve. In general, IC50 refers to the concentration that gives 50% inhibition. As usually defined, the efflux ratio is a quotient of directional permeabilities that is used to spot active efflux. Broadly, the solubility is the concentration that dissolves in the medium under given conditions.

Converted amounts (≈) assume the structure as drawn. Where a name gives a salt, the structure may show the parent alone. The source made the active and inactive calls. No cut-off for these calls is given here.

Chain of cGMP-inhibited 3',5'-cyclic phosphodiesterase 3A (Q14432 whole entry): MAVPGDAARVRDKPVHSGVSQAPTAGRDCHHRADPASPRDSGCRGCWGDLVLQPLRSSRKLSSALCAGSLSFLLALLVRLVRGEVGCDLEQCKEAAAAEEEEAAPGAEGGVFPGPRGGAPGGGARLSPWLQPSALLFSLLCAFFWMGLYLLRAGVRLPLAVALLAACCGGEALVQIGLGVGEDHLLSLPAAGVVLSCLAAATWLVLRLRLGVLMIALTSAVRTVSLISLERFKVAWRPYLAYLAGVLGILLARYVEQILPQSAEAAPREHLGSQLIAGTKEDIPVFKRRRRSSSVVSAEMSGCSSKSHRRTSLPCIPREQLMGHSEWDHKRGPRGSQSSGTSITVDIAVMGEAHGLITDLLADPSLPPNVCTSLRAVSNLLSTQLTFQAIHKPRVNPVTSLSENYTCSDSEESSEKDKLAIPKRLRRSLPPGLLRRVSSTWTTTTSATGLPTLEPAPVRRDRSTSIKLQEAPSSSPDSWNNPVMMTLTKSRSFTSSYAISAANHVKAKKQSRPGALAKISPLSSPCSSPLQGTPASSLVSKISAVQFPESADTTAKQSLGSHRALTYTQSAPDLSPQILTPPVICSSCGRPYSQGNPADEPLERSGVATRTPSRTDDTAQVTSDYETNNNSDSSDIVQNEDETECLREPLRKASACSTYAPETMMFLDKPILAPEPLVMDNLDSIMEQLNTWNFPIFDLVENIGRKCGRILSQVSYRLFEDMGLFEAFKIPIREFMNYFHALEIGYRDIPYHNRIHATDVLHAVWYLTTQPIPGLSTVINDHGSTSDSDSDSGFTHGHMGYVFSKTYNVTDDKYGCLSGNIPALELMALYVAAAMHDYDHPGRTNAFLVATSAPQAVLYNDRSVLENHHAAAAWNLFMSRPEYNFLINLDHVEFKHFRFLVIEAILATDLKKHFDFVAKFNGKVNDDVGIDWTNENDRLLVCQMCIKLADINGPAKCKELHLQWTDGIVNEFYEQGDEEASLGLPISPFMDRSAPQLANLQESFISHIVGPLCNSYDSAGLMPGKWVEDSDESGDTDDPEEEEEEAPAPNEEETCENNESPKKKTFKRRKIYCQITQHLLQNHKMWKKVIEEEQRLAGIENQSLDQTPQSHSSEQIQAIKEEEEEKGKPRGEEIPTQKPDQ
Chain of Ribonuclease SLFN12 (Homo sapiens) (Q8IYM2 whole entry): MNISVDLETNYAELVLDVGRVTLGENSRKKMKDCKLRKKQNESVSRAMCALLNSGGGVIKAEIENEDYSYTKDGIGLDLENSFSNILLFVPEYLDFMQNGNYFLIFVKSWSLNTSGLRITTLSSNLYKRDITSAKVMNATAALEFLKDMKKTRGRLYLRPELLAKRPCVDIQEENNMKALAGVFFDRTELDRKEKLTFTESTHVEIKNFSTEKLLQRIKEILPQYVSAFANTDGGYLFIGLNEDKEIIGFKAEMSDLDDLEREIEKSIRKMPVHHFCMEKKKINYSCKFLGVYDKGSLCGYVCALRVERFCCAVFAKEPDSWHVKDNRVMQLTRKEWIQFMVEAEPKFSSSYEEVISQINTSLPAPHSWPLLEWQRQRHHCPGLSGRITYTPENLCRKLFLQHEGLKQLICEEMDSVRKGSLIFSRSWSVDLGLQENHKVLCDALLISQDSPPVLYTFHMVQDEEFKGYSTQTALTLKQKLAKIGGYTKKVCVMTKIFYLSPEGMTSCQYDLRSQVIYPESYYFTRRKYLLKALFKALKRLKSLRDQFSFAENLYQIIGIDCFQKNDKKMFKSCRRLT
Chain of Cytochrome P450 3A4 (P08684 whole entry): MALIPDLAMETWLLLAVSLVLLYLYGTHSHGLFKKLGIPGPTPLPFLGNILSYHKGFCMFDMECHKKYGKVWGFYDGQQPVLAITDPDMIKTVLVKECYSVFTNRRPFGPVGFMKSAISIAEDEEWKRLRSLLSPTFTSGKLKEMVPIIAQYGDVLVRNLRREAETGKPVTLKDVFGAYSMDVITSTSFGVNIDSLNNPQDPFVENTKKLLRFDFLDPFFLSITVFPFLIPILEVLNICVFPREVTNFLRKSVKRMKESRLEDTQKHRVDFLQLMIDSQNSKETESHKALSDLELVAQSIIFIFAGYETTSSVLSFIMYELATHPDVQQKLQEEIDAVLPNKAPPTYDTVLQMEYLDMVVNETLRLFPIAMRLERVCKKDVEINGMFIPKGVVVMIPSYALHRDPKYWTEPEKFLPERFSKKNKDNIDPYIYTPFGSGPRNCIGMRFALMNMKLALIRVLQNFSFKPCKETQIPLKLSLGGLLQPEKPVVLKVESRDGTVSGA
Chain of Cytochrome P450 2C8 (P10632 whole entry): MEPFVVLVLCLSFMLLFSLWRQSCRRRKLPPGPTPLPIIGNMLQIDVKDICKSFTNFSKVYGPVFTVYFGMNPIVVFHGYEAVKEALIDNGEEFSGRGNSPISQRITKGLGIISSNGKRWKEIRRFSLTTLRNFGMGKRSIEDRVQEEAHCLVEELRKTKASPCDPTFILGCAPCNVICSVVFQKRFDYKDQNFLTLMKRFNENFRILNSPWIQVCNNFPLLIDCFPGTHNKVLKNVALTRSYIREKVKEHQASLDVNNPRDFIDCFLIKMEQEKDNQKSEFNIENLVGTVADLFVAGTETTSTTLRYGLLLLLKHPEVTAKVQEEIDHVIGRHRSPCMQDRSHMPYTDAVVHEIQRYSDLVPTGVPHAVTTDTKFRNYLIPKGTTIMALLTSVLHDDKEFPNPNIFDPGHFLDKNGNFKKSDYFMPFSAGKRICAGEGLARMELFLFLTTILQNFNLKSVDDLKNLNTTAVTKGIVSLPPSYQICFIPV
Chain of cGMP-dependent 3',5'-cyclic phosphodiesterase (Homo sapiens) (O00408 whole entry): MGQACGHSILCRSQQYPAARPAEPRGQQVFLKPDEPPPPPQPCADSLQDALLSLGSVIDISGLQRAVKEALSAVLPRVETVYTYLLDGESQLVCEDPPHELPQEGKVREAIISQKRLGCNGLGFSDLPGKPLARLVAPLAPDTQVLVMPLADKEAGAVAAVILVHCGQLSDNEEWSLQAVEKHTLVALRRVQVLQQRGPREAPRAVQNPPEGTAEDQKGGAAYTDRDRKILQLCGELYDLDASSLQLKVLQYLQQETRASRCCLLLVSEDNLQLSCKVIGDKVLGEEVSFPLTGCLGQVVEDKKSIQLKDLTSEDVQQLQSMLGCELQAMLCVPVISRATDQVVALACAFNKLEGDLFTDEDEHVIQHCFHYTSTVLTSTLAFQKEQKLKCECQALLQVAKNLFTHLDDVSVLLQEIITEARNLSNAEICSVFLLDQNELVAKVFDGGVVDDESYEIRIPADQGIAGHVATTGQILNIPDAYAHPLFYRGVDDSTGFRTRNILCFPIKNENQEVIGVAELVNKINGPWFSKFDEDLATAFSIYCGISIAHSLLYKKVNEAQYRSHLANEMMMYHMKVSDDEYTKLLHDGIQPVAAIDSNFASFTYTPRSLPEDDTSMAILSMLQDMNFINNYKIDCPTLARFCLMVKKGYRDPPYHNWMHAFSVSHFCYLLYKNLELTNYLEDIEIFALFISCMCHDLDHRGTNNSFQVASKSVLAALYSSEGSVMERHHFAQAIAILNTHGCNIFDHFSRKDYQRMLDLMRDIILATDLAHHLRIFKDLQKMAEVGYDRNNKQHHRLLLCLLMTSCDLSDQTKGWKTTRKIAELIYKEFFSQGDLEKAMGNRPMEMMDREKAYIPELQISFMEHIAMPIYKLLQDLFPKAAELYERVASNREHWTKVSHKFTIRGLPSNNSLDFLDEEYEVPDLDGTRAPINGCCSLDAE
Chain of High affinity cAMP-specific and IBMX-insensitive 3',5'-cyclic phosphodiesterase 8A (Homo sapiens) (O60658 whole entry): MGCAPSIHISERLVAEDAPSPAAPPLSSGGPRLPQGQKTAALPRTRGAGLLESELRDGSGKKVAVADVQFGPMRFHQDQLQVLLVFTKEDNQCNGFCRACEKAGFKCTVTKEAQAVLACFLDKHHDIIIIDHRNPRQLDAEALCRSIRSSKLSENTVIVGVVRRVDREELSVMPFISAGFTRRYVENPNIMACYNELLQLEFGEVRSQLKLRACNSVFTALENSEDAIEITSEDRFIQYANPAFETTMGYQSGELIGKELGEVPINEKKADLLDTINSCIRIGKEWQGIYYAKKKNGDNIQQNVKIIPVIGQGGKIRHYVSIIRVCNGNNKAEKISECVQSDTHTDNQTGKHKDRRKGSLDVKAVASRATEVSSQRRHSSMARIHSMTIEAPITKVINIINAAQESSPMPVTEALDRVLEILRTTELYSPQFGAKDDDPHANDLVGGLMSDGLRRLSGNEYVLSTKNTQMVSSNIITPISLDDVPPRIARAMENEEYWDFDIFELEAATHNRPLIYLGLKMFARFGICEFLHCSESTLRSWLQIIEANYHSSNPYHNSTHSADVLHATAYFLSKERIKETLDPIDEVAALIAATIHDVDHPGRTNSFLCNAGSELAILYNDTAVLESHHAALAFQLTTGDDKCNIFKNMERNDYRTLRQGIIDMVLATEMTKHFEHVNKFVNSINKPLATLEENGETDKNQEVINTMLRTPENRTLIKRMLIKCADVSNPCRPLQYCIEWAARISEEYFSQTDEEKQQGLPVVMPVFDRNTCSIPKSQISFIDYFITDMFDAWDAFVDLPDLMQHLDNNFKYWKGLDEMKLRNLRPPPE
Chain of Cytochrome P450 1A2 (P05177 whole entry): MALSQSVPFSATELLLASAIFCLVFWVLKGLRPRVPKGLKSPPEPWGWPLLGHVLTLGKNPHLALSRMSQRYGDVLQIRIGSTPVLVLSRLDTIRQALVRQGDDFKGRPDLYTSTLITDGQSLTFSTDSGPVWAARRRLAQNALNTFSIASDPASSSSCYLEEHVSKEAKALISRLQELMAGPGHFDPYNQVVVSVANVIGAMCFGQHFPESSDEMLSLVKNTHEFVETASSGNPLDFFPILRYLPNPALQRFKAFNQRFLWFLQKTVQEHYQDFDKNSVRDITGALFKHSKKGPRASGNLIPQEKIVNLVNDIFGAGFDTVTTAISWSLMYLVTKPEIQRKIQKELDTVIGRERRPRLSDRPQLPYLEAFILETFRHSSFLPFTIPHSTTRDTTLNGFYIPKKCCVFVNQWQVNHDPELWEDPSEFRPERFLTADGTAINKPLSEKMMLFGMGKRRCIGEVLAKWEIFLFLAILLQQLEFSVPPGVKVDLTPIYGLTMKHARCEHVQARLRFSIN

In the case of `CCN(CC)c1ccc(C2=NNC(=O)CC2C)cc1[N+](=O)[O-]` (stereo unspecified), the EC50 in the data set on SK-MEL3 [1] was 12 nM. The result in the data set on HCT-116, in the data set with IMR-90 and in the data set on A549 was inactive. Besides, the figures for the IC50 in data set [2] and in data set [3] were 25 nM and 100 nM, respectively. Besides, the outcome in data set [4] was Active. Besides, the remaining at 1 h in data set [5] was determined as 95%. For the same compound, the remaining at 1 h, 1 µM in data set [6] was found to be 23%. In addition, the values for the fraction unbound at 5 h in [7] and in data set [8] were 0.13 and 0.08, respectively. Besides, the remaining at 5 h in data set [9] came to 85%; in data set [10] it was 87%.
Regarding `C[C@@H]1CC(=O)NN=C1c1ccc(N2CCOCC2)c(F)c1`, the inhibition result in data set [11], in data set [12], in data set [13], in [27], in [28] and in data set [29] was “inactive” in each case. The inhibition result (in the data set listed under Homo sapiens; in data set [30]) was “inactive” in each case. The Activity result in [14] was “Non-Toxic”; in data set [15], “Non-Toxic”; in data set [16], “Non-Toxic”; in data set [22] it was “Not Active”. For the same compound, the T/C was 0.16 in the data set on SK-MEL3 [17] and 0.09 in the data set on SK-MEL3 [18]. Further, the TGI entry with SK-MEL3 [19], in the data set on SK-MEL3 [20] and in the data set with SK-MEL3 [21] was “Active” in each case. In data set [23], the efflux ratio was 0.71. Further, the Papp B→A in data set [24] amounted to 19.8 ×10⁻⁶ cm/s. Moreover, the Papp A→B in data set [25] was 27.9 ×10⁻⁶ cm/s. Besides, the concentration in solution in data set [26] (solubility) came to 1000 µM (≈ 291 µg/mL). The EC50 with SK-MEL3 [1] came out at 1.3 nM; with HeLa, 1.6 nM. Besides, the “inhibition (INH)” value on Cytochrome P450 2D6, at Cytochrome P450 3A4, against Cytochrome P450 2C9, on Cytochrome P450 1A2 and on Cytochrome P450 2C8 was “Not Active” each time. Moreover, the outcome in the data set with HCT-116, with IMR-90 and in the data set with A549 was inactive. The IC50 in [2] came to 10 nM. Also, the “Ratio IC50/EC50” value in [31] and in data set [32] was 2.4 in each case. Also, in [4], the outcome was Active.
Take `COc1cc2c(cc1OC)-c1c/c(=N\c3c(C)cc(C)cc3C)n(C)c(=O)n1CC2` [TREQUINSIN HYDROCHLORIDE]: the result in the data set with HCT-116 and with IMR-90 was inactive. Also, in data set [33], half-maximal inhibition (IC50) required 0.25 nM.
